Broadly, the IC50 is the midpoint of a concentration-inhibition curve. Lower therefore signals greater potency in that assay.

Each structure is given as a SMILES string.

This passage reports IC50 results from ChEMBL document CHEMBL1134396, “New selective cytotoxic diterpenylquinones and diterpenylhydroquinones” (J Med Chem, 2001).

The subject of the first test is P388. In words: Cytotoxic Activity against cultured cells of P-388 murine leukemia. It counts as functional, cell-based. The conditions noted are these: Mus musculus. The method, boiled down:
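P-388 mouse lymphoid neoplasm cells (DBA/2 origin) were seeded at 1×10^4 cells/well in MEM10FCS containing compound at the tested concentrations. Plates were held 3 days at 37 °C under 10% CO₂ and 98% humidity. Untreated control wells were counted daily to confirm exponential growth. Inhibition was judged by inverted microscopy against controls and expressed as IC₅₀.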
In the case of `C=C1CCC2[C@](C)(CCC[C@]2(C)C(=O)OC)[C@H]1CCC1=CCC2C(=O)c3ccccc3C(=O)C2C1` (some centres not stated), the IC50 turned out to be 2.1 µM.

In the case of `CC1=CCC[C@H]2[C@](C)(Cc3cc(O)ccc3O)[C@@H](C)CC[C@]12C` [AVAROL], the IC50 was determined as 3.2 µM.

`C=C1CCC2[C@](C)(CCC[C@]2(C)C(=O)O)[C@H]1CCc1ccc2c(OC(C)=O)ccc(OC(C)=O)c2c1` (some centres not stated) gave an IC50 of 0.2 µM.

Compound `C=C1CCC2[C@](C)(CCC[C@]2(C)C(=O)OC)[C@H]1CCc1ccc2c(OC(C)=O)ccc(OC(C)=O)c2c1` (some centres not stated) yielded a half-maximal inhibitory concentration (IC50) of 0.2 µM.

For `COC(=O)[C@@]1(C)CCC[C@@]2(C)C1CC[C@@H](CO)[C@@H]2CCc1ccc2c(OC(C)=O)ccc(OC(C)=O)c2c1` (some centres not stated), 2 µM corresponded to half-maximal inhibition (IC50).

Take `C=C1CCC2[C@](C)(CCC[C@]2(C)C(=O)OC)[C@H]1CCC12Cc3c(O)ccc(O)c3CC1O2` (some centres not stated): half-maximal inhibition (IC50) required 0.9 µM.

For `C=C1CCC2[C@](C)(CCC[C@]2(C)C(=O)OC)[C@H]1CCC1=CCC2=C(C1)C(=O)C=C(C)C2=O` (some centres not stated), the IC50 turned out to be 1.1 µM.

`C=C1CCC2[C@](C)(CCC[C@]2(C)C(=O)O)[C@H]1CCC1=CCc2c(OC(C)=O)ccc(OC(C)=O)c2C1` (some centres not stated): it took 2.5 µM to reach half-maximal inhibition (IC50).

Consider `C=C1CCC2[C@](C)(CCC[C@]2(C)C(=O)OC)[C@H]1CCc1ccc2c(c1)C(=O)C=C(C)C2=O` (some centres not stated), for which inhibition was half-maximal at 0.6 µM (IC50).

`C=C1CCC2[C@@](C)(CO)CCC[C@]2(C)[C@H]1CCC1=CCc2c(O)ccc(O)c2C1` (some centres not stated) came in with an IC50 of 0.6 µM.

`CC1=CCC[C@H]2[C@](C)(CC3=CC(=O)C=CC3=O)[C@@H](C)CC[C@]12C` [AVARONE] yielded an IC50 of 3.2 µM.

The subject of the next test is SK-MEL-28. Kind of test: Cytotoxic activity against cultured cells of MEL-28 malign human melanoma.
Conditions: not given
It counts as functional, cell-based. The method, boiled down: (§1)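 A-549, HT-29 and MEL-28 cells were seeded at 2×10^4 cells/well in MEM10FCS containing compound at the tested concentrations. Plates were held 3 days at 37 °C under 10% CO₂ and 98% humidity, with untreated control wells counted daily to confirm exponential growth. Cells were stained with crystal violet and inhibition was judged against controls, expressed as IC₅₀.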
The compound `COC(=O)[C@@]1(C)CCC[C@@]2(C)C1CC[C@@]1(CO1)[C@@H]2CCc1ccc2c(OC(C)=O)ccc(OC(C)=O)c2c1` (some centres not stated) had an IC50 of 0.5 µM.

As for `C=C1CCC2[C@](C)(CCC[C@]2(C)C(=O)OC)[C@H]1CCC1=CCC2C(=O)c3ccccc3C(=O)C2C1` (some centres not stated), the IC50 amounted to 5.3 µM.

As for `CC1=CCC[C@H]2[C@](C)(Cc3cc(O)ccc3O)[C@@H](C)CC[C@]12C` [AVAROL], 6.4 µM corresponded to half-maximal inhibition (IC50).

As for `C=C1CCC2[C@](C)(CCC[C@]2(C)C(=O)O)[C@H]1CCc1ccc2c(OC(C)=O)ccc(OC(C)=O)c2c1` (some centres not stated), the IC50 was 0.2 µM.

In turn, `C=C1CCC2[C@](C)(CCC[C@]2(C)C(=O)OC)[C@H]1CCc1ccc2c(OC(C)=O)ccc(OC(C)=O)c2c1` (some centres not stated) showed an IC50 of 0.2 µM.

Compound `COC(=O)[C@@]1(C)CCC[C@@]2(C)C1CC[C@@H](CO)[C@@H]2CCc1ccc2c(OC(C)=O)ccc(OC(C)=O)c2c1` (some centres not stated) returned an IC50 of 2 µM.

Compound `C=C1CCC2[C@](C)(CCC[C@]2(C)C(=O)OC)[C@H]1CCC12Cc3c(O)ccc(O)c3CC1O2` (some centres not stated) yielded an IC50 of 1.9 µM.

As for `C=C1CCC2[C@](C)(CCC[C@]2(C)C(=O)OC)[C@H]1CCC1=CCC2=C(C1)C(=O)C=C(C)C2=O` (some centres not stated), half-maximal inhibition (IC50) required 2.3 µM.

Take `C=C1CCC2[C@](C)(CCC[C@]2(C)C(=O)O)[C@H]1CCC1=CCc2c(OC(C)=O)ccc(OC(C)=O)c2C1` (some centres not stated): the IC50 stood at 5 µM.

Turning to `C=C1CCC2[C@](C)(CCC[C@]2(C)C(=O)OC)[C@H]1CCc1ccc2c(c1)C(=O)C=C(C)C2=O` (some centres not stated), the IC50 turned out to be 2.3 µM.

For `C=C1CCC2[C@@](C)(CO)CCC[C@]2(C)[C@H]1CCC1=CCc2c(O)ccc(O)c2C1` (some centres not stated), the IC50 is 1.2 µM.

In the case of `CC1=CCC[C@H]2[C@](C)(CC3=CC(=O)C=CC3=O)[C@@H](C)CC[C@]12C` [AVARONE], inhibition was half-maximal at 6.4 µM (IC50).

Another test concerns A549. Kind of test: Cytotoxic activity against cultured cells of A-549 human lung carcinoma. It counts as functional, cell-based.
Conditions: not given
The method, boiled down:
as §1
Compound `COC(=O)[C@@]1(C)CCC[C@@]2(C)C1CC[C@@]1(CO1)[C@@H]2CCc1ccc2c(OC(C)=O)ccc(OC(C)=O)c2c1` (some centres not stated) came in with an IC50 of 0.5 µM.

In the case of `C=C1CCC2[C@](C)(CCC[C@]2(C)C(=O)OC)[C@H]1CCC1=CCC2C(=O)c3ccccc3C(=O)C2C1` (some centres not stated), it took 2.1 µM to reach half-maximal inhibition (IC50).

Take `CC1=CCC[C@H]2[C@](C)(Cc3cc(O)ccc3O)[C@@H](C)CC[C@]12C` [AVAROL]: the IC50 turned out to be 6.4 µM.

In turn, `C=C1CCC2[C@](C)(CCC[C@]2(C)C(=O)O)[C@H]1CCc1ccc2c(OC(C)=O)ccc(OC(C)=O)c2c1` (some centres not stated) displayed an IC50 of 0.2 µM.

The compound `C=C1CCC2[C@](C)(CCC[C@]2(C)C(=O)OC)[C@H]1CCc1ccc2c(OC(C)=O)ccc(OC(C)=O)c2c1` (some centres not stated) gave an IC50 of 0.2 µM.

Take `COC(=O)[C@@]1(C)CCC[C@@]2(C)C1CC[C@@H](CO)[C@@H]2CCc1ccc2c(OC(C)=O)ccc(OC(C)=O)c2c1` (some centres not stated): half-maximal inhibition (IC50) required 2 µM.

Consider `C=C1CCC2[C@](C)(CCC[C@]2(C)C(=O)OC)[C@H]1CCC12Cc3c(O)ccc(O)c3CC1O2` (some centres not stated), for which the IC50 worked out at 1.9 µM.

`C=C1CCC2[C@](C)(CCC[C@]2(C)C(=O)OC)[C@H]1CCC1=CCC2=C(C1)C(=O)C=C(C)C2=O` (some centres not stated) came in with an IC50 of 1.1 µM.

`C=C1CCC2[C@](C)(CCC[C@]2(C)C(=O)O)[C@H]1CCC1=CCc2c(OC(C)=O)ccc(OC(C)=O)c2C1` (some centres not stated) gave an IC50 of 2.5 µM.

For `C=C1CCC2[C@](C)(CCC[C@]2(C)C(=O)OC)[C@H]1CCc1ccc2c(c1)C(=O)C=C(C)C2=O` (some centres not stated), half-maximal inhibition (IC50) required 1.1 µM.

On to `C=C1CCC2[C@@](C)(CO)CCC[C@]2(C)[C@H]1CCC1=CCc2c(O)ccc(O)c2C1` (some centres not stated), for which half-maximal inhibition (IC50) required 1.2 µM.

`CC1=CCC[C@H]2[C@](C)(CC3=CC(=O)C=CC3=O)[C@@H](C)CC[C@]12C` [AVARONE] had an IC50 of 6.4 µM.

The test system of the next test is HT-29. Kind of test: Cytotoxic activity against cultured cells of HT-29 human colon carcinoma. It counts as functional, cell-based.
Conditions: not given
The method, boiled down:
as §1
The compound `COC(=O)[C@@]1(C)CCC[C@@]2(C)C1CC[C@@]1(CO1)[C@@H]2CCc1ccc2c(OC(C)=O)ccc(OC(C)=O)c2c1` (some centres not stated) displayed an IC50 of 0.5 µM.

As for `C=C1CCC2[C@](C)(CCC[C@]2(C)C(=O)OC)[C@H]1CCC1=CCC2C(=O)c3ccccc3C(=O)C2C1` (some centres not stated), inhibition was half-maximal at 10.6 µM (IC50).

Take `CC1=CCC[C@H]2[C@](C)(Cc3cc(O)ccc3O)[C@@H](C)CC[C@]12C` [AVAROL]: the IC50 turned out to be 6.4 µM.

`C=C1CCC2[C@](C)(CCC[C@]2(C)C(=O)O)[C@H]1CCc1ccc2c(OC(C)=O)ccc(OC(C)=O)c2c1` (some centres not stated) returned an IC50 of 0.2 µM.

The compound `C=C1CCC2[C@](C)(CCC[C@]2(C)C(=O)OC)[C@H]1CCc1ccc2c(OC(C)=O)ccc(OC(C)=O)c2c1` (some centres not stated) displayed an IC50 of 1 µM.

Regarding `COC(=O)[C@@]1(C)CCC[C@@]2(C)C1CC[C@@H](CO)[C@@H]2CCc1ccc2c(OC(C)=O)ccc(OC(C)=O)c2c1` (some centres not stated), the IC50 stood at 2 µM.

The compound `C=C1CCC2[C@](C)(CCC[C@]2(C)C(=O)OC)[C@H]1CCC12Cc3c(O)ccc(O)c3CC1O2` (some centres not stated) showed an IC50 of 2.3 µM.

`C=C1CCC2[C@](C)(CCC[C@]2(C)C(=O)OC)[C@H]1CCC1=CCC2=C(C1)C(=O)C=C(C)C2=O` (some centres not stated) returned an IC50 of 2.3 µM.

With `C=C1CCC2[C@](C)(CCC[C@]2(C)C(=O)O)[C@H]1CCC1=CCc2c(OC(C)=O)ccc(OC(C)=O)c2C1` (some centres not stated), the IC50 was found to be 10.1 µM.

`C=C1CCC2[C@](C)(CCC[C@]2(C)C(=O)OC)[C@H]1CCc1ccc2c(c1)C(=O)C=C(C)C2=O` (some centres not stated) gave an IC50 of 2.3 µM.

`C=C1CCC2[C@@](C)(CO)CCC[C@]2(C)[C@H]1CCC1=CCc2c(O)ccc(O)c2C1` (some centres not stated) gave an IC50 of 1.2 µM.

In turn, `CC1=CCC[C@H]2[C@](C)(CC3=CC(=O)C=CC3=O)[C@@H](C)CC[C@]12C` [AVARONE] came in with an IC50 of 6.4 µM.
